# Screening data from PubChem BioAssay.
# KCNQ1 pot: potentiators or activators of KCNQ1 channel, primary screen, cell-based, thallium flux, high-throughput; B-score at 10 µM; 0.35% of 310,000 active; CHO-K1 KCNQ1, thallium flux FluxOR fluorescence; hits give high values; AID 2648, 2010;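 active = fluorescence ratio B-score, a plate-corrected score, at least three library SD, with initial intensity B-score within 5 SD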
#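 Material: CHO-K1 cells stably expressing KCNQ1. Medium: assay buffer for compound exposure, DMSO matched across wells. Reagent: K+/Tl+ depolarizing stimulus. Compound dosing: single-concentration screen. Times: 37 °C overnight plating, 90-min dark dye load, 20-min compound pretreatment. Technique: FluxOR Tl+ flux fluorescence.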
# KCNK3 inh: human KCNK3 channel inhibitors, primary screen, CHO cells, FluxOR thallium flux, B-score. Potassium channel subfamily K member 3 (Homo sapiens), O14649. FluxOR fluorescence; hits give low values. B-score at 10 µM. 0.84% of 340,000 active;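 active = B-score under library mean minus 4 SD, starting fluorescence ratio at most library mean plus 5 SD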;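 also: more negative B-score means stronger inhibition of thallium flux through KCNK3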
# KCNQ1 inh: inhibitors of human KCNQ1 channel, primary screen, cell-based, thallium flux, high-throughput; Potassium voltage-gated channel subfamily KQT member 1 (Homo sapiens), P51787; CHO-K1 KCNQ1, FluxOR thallium flux fluorescence; hits give high values; B-score at 10 µM; 1.3% of 310,000 active; AID 2642, 2010;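 active = compounds whose thallium flux B-score, printed positive for inhibition, exceeds three library SD while starting fluorescence stays within three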;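 also: channel opened by potassium depolarization with thallium stimulus after 20 min compound exposure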
# KCC2 mod: KCC2 cotransporter modulators, thallium flux, primary screen, cell-based, HEK293 KCC2, FluoZin-2 fluorescence, MLSMR. Solute carrier family 12 member 5 (Homo sapiens), Q9H2X9. KCC2 cells, thallium flux FluoZin-2 fluorescence. B-score of Tl+ flux slope (higher = more flux/activation; lower = inhibition) at 10 µM. 2.2% of 190,000 active. AID 1456, 2008;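 active = thallium flux slope and its plate-corrected score both differing from the plate sample mean at a set confidence after two filtering rounds, in either direction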;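 also: slope of fluorescence scaled to starting intensity during 10 to 20 s after thallium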
# Target sequence (Q9H2X9 whole entry, looked up): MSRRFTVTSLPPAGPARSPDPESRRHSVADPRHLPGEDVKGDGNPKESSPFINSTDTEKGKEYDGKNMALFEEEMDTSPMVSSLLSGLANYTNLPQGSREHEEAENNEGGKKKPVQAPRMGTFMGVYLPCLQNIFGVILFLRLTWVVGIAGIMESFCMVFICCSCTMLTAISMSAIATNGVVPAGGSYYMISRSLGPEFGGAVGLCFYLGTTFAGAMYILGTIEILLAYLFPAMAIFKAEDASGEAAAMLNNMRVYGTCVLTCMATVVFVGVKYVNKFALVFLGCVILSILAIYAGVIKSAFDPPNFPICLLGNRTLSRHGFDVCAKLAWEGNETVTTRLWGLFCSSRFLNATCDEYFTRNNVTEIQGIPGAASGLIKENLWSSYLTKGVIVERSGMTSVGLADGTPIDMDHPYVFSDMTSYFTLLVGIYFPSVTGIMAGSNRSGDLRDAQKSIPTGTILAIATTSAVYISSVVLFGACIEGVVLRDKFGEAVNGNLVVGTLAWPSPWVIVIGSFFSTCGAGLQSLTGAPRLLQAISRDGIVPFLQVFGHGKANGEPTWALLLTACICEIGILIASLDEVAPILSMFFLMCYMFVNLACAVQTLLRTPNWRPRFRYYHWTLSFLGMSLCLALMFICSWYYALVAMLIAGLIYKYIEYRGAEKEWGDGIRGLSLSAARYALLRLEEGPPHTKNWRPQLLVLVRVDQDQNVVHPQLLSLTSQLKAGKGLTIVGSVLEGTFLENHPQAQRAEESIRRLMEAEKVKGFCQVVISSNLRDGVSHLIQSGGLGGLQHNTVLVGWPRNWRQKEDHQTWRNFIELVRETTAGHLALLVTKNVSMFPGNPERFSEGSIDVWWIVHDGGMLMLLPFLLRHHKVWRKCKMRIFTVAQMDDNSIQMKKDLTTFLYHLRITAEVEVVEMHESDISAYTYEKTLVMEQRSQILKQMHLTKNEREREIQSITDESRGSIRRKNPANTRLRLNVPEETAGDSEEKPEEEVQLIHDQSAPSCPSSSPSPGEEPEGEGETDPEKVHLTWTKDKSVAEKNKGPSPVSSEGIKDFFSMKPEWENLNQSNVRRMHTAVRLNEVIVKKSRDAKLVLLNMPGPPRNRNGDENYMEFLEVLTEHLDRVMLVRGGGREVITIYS
# KCNK9 inh: KCNK9 potassium channel inhibitors, primary screen, HEK293 cells, thallium flux. 1.2% of 310,000 active. FluxOR thallium flux fluorescence; hits give low values. AID 488922, 2010. B-score at 10 µM. Potassium channel subfamily K member 9 (Homo sapiens), Q9NPC2;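 active = ratio B-score over 3 SD below the library mean, with starting fluorescence within 5 SD of its mean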;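 also: negative B-score means less thallium flux so channel inhibition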
# hERG protect: hERG rescue from dofetilide block, primary screen, cell-based, CHO-hERG, FluxOR thallium flux, dofetilide IC70 | Voltage-gated inwardly rectifying potassium channel KCNH2 (Homo sapiens), Q12809 | dofetilide IC70 present | activation (rescue from dofetilide block), less the hit threshold, % at 10 µM | 0.51% of 310,000 active;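 active = activation above the mean of controls blocked by dofetilide plus 5 SD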;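 also: thallium influx through hERG after potassium depolarization seen as dye fluorescence rise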
# Active calls of the source: *; i = inactive; . = not tested or not shown. Most compounds without a hit are left out; they make up all but 4.1% or so of the library.
SMILES,KCNQ1 pot,KCNK3 inh,KCNQ1 inh,KCC2 mod,KCNK9 inh,hERG protect
CC(/C=C/c1ccccc1)=N/NC(=O)c1cc([N+](=O)[O-])cc([N+](=O)[O-])c1,.,i,.,3.3,.,.
Cc1nn(-c2ccccc2)c(C)c1/C=N/NC(=O)c1cccs1,i,i,i,-0.21,-7.8*,-7
Cn1c(C(=O)O)ccc1S(=O)(=O)N1CCCCCC1,i,i,i,0.054,i,-7
COc1ccc(C)cc1NC(=O)CSc1nc2ccccc2nc1N1CCCC1,i,i,i,.,i,-12
CCc1c(C)c(C#N)c2nc3ccccc3n2c1NCc1ccco1,i,i,i,-3.8*,i,-17
Cc1cc(/C=C2\SC(=S)NC2=O)c(C)n1C,i,i,i,.,i,-11
Cc1ccc(-c2n[nH]c(=S)n2Cc2ccccc2)cc1,i,i,i,.,i,-8
CCOc1ccc(Br)cc1S(=O)(=O)Nc1ccc(NC(=O)c2ccccc2C)cc1,i,i,i,0.071,-7.4*,-11
Cc1ccc2cc3cc(C(=O)NCCCN4CCc5ccccc5C4)oc3nc2c1,i,i,i,-2,i,-11
CCCCNC(=O)CN(c1ccc(Cl)c(Cl)c1)S(C)(=O)=O,i,i,i,0.24,i,-2
Cc1cc(-c2nc(C)c(C(=O)NNS(=O)(=O)c3cccc(C(F)(F)F)c3)s2)no1,i,i,i,0.29,i,-5
COc1ccc(OCc2cc(C(=O)N3CCCCCCC3)no2)c(Cl)c1,i,i,i,.,i,-6
CCCCCc1cc(OC)cc2c1C(=O)OC(C)(C)O2,.,-11*,.,.,.,.
COC(=O)C(Cc1ccccc1)NC(=O)CNC(=O)c1ccc(Br)cc1 (centres undefined),i,i,i,.,-7.1*,-5
CC(C)Oc1ccc(C(=O)OC(C)C(=O)Nc2nc(-c3cccc([N+](=O)[O-])c3)cs2)cc1 (centres undefined),i,i,i,-0.05,i,-9
COc1ccc(OC)c(N(CC(=O)Nc2ccc(NC(C)=O)cc2)S(C)(=O)=O)c1,i,i,i,0.28,i,-8
O=C1/C(=C\c2ccc(Br)o2)Cc2ccccc21,i,i,i,-0.53,-9.9*,-5
O=C(Cc1ccccc1)NC(=S)Nc1cccc(C(F)(F)F)c1,i,i,i,6*,i,-5
NC(=O)NCc1cccnc1,i,i,i,0.89,i,-6
COc1c(/C=C2\SC(=Nc3ccccc3Cl)NC2=O)cccc1[N+](=O)[O-],i,i,i,.,i,-7
O=c1cc(CN2CCN(S(=O)(=O)c3ccccc3)CC2)nc2ccc(Cl)cn12,.,i,.,.,.,.
COc1ccc(C(C(=O)NC2CCCCC2)N(Cc2ccco2)C(=O)c2snc(C(N)=O)c2N)cc1 (centres undefined),i,i,9*,.,i,-12
O=C1C2Sc3[nH]c(=O)sc3C(c3cc([N+](=O)[O-])ccc3O)C2C(=O)N1c1ccccc1 (centres undefined),i,i,i,-0.89,i,-12
CCc1ccc(OCc2nnc(-c3ccccc3Br)o2)cc1,.,-9.3*,.,.,.,.
COC(=O)c1ccc(Nc2cc(C)nc(-c3ccccc3O)n2)cc1,i,i,i,6.2*,i,-6
SMILES,KCNQ1 pot,KCNK3 inh,KCNQ1 inh,KCC2 mod,KCNK9 inh,hERG protect
Cc1ccc(Nc2nnc(-c3ccc(N4CCOCC4)c([N+](=O)[O-])c3)c3ccccc23)cc1,i,i,7*,-1.8,i,-10
O=C(Nc1ccc(Cl)c(Cl)c1)C1=Cc2ccccc2OC1,i,i,7*,-0.22,i,-10
CC(C)[C@H](NC(=O)OC(C)(C)C)c1nnc(SCC(=O)Nc2ccc(Br)cc2)o1,i,i,6*,-0.3,i,-19
CC(C)(C)OC(=O)NCCc1nnc(SCc2ccc(Cl)cc2Cl)o1,i,i,i,-0.0044,i,-16
COc1ccc(-c2nnc(N(C)C(=O)c3cccnc3)s2)cc1,i,i,i,0.38,i,-5
Cc1nn(C)c(C)c1S(=O)(=O)N(CC(=O)NCCN1CCOCC1)c1ccc(C(C)C)cc1,.,i,.,1.8,.,.
CC(=O)Oc1ccc(/C=C2\C=C(c3ccc(C)cc3)OC2=O)cc1,i,i,i,.,i,-8
CC(=O)c1c(C)[nH]c(C(=O)CSc2ncnc3sc(-c4ccccc4)cc23)c1C,i,i,i,29*,i,-7
CCC(C(=O)NC(C)CCc1ccccc1)n1nc(C)n2c(cc3occc32)c1=O (centres undefined),i,i,i,-5.5*,i,-13
O=S1(=O)CCOCCCN1Cc1cccc(C(F)(F)F)c1,i,i,i,.,i,-7
COc1ccc(Cc2nc3ccc(C(=O)N4CCCCC4CCO)cc3o2)cc1 (centres undefined),i,i,i,.,i,-5
C=CCn1c(C)cc(C2=NNC(=NC(C)(C)C)SC2)c1C,i,i,8*,-2,i,-12
CC1=CC2=NC(=O)/C(=C\c3cccn3CCOc3cccc(C)c3)C(=N)N2O1,i,i,i,-1.5,-7*,-15
O=C(Nc1cc(S(=O)(=O)N2CCOCC2)ccc1N1CCCC1)c1cc(=O)[nH]c2ccccc12,i,i,i,-0.089,i,-15
CN(C)S(=O)(=O)c1cccc(-c2nnc(SCCNCCO)n2-c2ccc(F)cc2)c1,i,i,i,-0.038,i,-18
COc1ccc(S(=O)(=O)N(C)C)cc1NCC(=O)Nc1cccc2ccccc12,i,i,i,.,-7.4*,-15
CCc1ccc2nc(NC(=O)c3cc(C)on3)sc2c1,29*,i,i,42*,i,9.4*
CCOc1cccc(-c2nnc3sc(COc4ccc(C)cc4)nn23)c1,i,i,i,0.055,i,-8
CC(=O)c1cc2c(cc1NC(=O)CCn1cnnn1)OCO2,i,i,i,.,i,-11
COc1ccc(C)cc1NC(=S)NNC(=O)c1c(Br)cnn1C,i,i,i,-1.5,i,7.0*
COc1ccc(/C=C2\C(=O)NC(=S)N2C(=O)c2ccc(F)cc2)cc1,i,i,i,3.4*,i,-4
CCCCCCn1c(N2CCN(c3cccc(Cl)c3)CC2)nc2c1c(=O)[nH]c(=O)n2C,i,i,i,-0.78,-7.6*,-3
COc1ccc(C(=O)NC(=S)NNC(=O)c2ccc(C)cc2)cc1,13*,i,i,.,i,-6
